This note sets out measurements from ChEMBL document CHEMBL5316280, “Development of N-(1-Adamantyl)benzamides as Novel Anti-Inflammatory Multitarget Agents Acting as Dual Modulators of the Cannabinoid CB2 Receptor and Fatty Acid Amide Hydrolase” (J Med Chem, 2023).

The test system of test [1] is THP-1. Put plainly: Antiinflammatory activity in human THP-1 macrophages assessed as decrease in IL-6 level incubated for 24 hrs by ELISA based qRT-PCR analysis. It counts as functional, cell-based. The essentials:
(§1)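 THP-1 cells were seeded at 1 x 10⁵ cells/ml for 48 h. For macrophages, cells were differentiated with 0.01 µM PMA for 48 h; monocytes received no PMA. Cells were then given 24 h with or without 10 µg/ml LPS, plus ligands alone or with the CB2R inverse agonist JTE907 (10 µM). Cytokines were measured in 5 µL supernatant (from 1 x 10⁴ cells) by ProQuantum immunoassay, read as pg/ml from kit titration curves; n=3.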
In general terms: In an ELISA, binding on a coated surface is turned into a signal by an enzyme label.

For test [2], the system named is THP-1. Put plainly: Antiinflammatory activity in human THP-1 macrophages assessed as decrease in IL-6 level incubated for 24 hrs in presence of […] by ELISA based qRT-PCR analysis. It counts as functional, cell-based. The essentials: as §1
Test [3] deals with T1, Cannabinoid receptor 1 (Homo sapiens, UniProt P21554). Put plainly: Agonist activity at human CB1 receptor in CHO cells incubated for 15 mins by plate reader analysis.
T1 sequence (P21554 whole entry): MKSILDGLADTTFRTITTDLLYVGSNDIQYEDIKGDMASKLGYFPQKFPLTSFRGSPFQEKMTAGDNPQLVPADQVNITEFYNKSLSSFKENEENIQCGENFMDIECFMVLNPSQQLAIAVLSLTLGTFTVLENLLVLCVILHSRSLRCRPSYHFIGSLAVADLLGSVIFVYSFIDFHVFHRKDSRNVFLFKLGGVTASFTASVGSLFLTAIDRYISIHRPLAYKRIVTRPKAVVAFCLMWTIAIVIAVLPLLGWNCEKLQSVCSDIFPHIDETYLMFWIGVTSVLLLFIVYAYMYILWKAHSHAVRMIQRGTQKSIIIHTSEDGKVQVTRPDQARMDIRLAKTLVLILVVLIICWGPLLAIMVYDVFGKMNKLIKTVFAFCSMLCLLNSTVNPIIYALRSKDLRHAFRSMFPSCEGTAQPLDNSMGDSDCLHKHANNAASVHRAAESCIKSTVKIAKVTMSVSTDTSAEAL
For test [4], the system named is THP-1. Put plainly: Antiinflammatory activity in human THP-1 monocytes assessed as decrease in IFNgamma level incubated for 24 hrs by ELISA based qRT-PCR analysis. It counts as functional, cell-based. The essentials: as §1
Test [5] relates to THP-1. Put plainly: Antiinflammatory activity in human THP-1 macrophages assessed as decrease in IL-1beta level incubated for 24 hrs by ELISA based qRT-PCR analysis. It counts as functional, cell-based. The essentials: as §1
The test system of test [6] is THP-1. Kind of test: Antiinflammatory activity in human THP-1 monocytes assessed as decrease in IL-1beta level incubated for 24 hrs in presence of […] by ELISA based qRT-PCR analysis. It counts as functional, cell-based. The essentials:
as §1

For test [7], the system named is THP-1. Put plainly: Antiinflammatory activity in human THP-1 macrophages assessed as decrease in IFNgamma level incubated for 24 hrs in presence of […] by ELISA based qRT-PCR analysis. It counts as functional, cell-based. The essentials: as §1
The target in test [8] is T1, Cannabinoid receptor 1. Put plainly: Displacement of [3H]CP55940 from recombinant human CB1 receptor expressed in HEK293 cell membrane incubated for 60 mins by beta scintillation counter method. A general note: Loss of bound radioactivity is the signal in a displacement assay; it reports binding, not function.
The target of test [9] is Cannabinoid receptor 2 (Mus musculus) (UniProt P47936). Kind of test: Agonist activity at mouse CB2 receptor transfected in CHO-K1 cells assessed as beta2-arrestin recruitment incubated for 90 mins by luminescence based assay relative to control. It counts as functional, cell-based. The essentials:
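PathHunter eXpress kit using mouse CB2 receptor in CHO-K1 cells. Cells were seeded 48 h before the assay in kit medium. Compounds in cell plating reagent were incubated 90 min at 37 °C, 5% CO2. Working detection solution was then added for 60 min at room temperature to read β-arrestin recruitment.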
For orientation: Recruitment of arrestin is a read-out of receptor activation apart from second messengers.

The subject of test [10] is THP-1. Kind of test: Antiinflammatory activity in human THP-1 monocytes assessed as decrease in TNFalpha level incubated for 24 hrs in presence of […] by ELISA based qRT-PCR analysis. It counts as functional, cell-based. The essentials: as §1
Test [11] deals with THP-1. Put plainly: Antiinflammatory activity in human THP-1 monocytes assessed as decrease in IL-6 level incubated for 24 hrs by ELISA based qRT-PCR analysis. It counts as functional, cell-based. The essentials:
as §1

Test [12] deals with THP-1. Put plainly: Antiinflammatory activity in human THP-1 monocytes assessed as increase in IL-10 level incubated for 24 hrs by ELISA based qRT-PCR analysis. It counts as functional, cell-based. The essentials: as §1
Test [13] relates to THP-1. Kind of test: Antiinflammatory activity in human THP-1 macrophages assessed as decrease in TNFalpha level incubated for 24 hrs by ELISA based qRT-PCR analysis. It counts as functional, cell-based. The essentials:
as §1

In test [14] the test system is THP-1. Put plainly: Antiinflammatory activity in human THP-1 macrophages assessed as increase in IL-4 level incubated for 24 hrs in presence of […] by ELISA based qRT-PCR analysis. It counts as functional, cell-based. The essentials: as §1
The next test addresses Cannabinoid receptor 2 (Homo sapiens, UniProt P34972). Put plainly: Agonist activity at human CB2 receptor overexpressed in CHO-K1 cells assessed as cAMP level incubated for 30 mins by luminescence based assay relative to control. It counts as functional, cell-based. Particulars: filed as agonist. The essentials: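 CHO-K1 cells overexpressing human CB2R were plated at 30 000 cells/well and held overnight at 37 °C, 5% CO2. Test samples were added as dose–response solutions with NKH-477 to stimulate adenylate cyclase, then incubated 30 min at 37 °C. cAMP was detected by luminescence after cell lysis. Values were normalized to NKH-477 alone as 100% response. Three independent experiments were run in triplicate.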

Test [15] relates to THP-1. Kind of test: Antiinflammatory activity in human THP-1 macrophages assessed as decrease in IL-1beta level incubated for 24 hrs in presence of […] by ELISA based qRT-PCR analysis. It counts as functional, cell-based. The essentials: as §1
In test [16] the test system is THP-1. Put plainly: Antiinflammatory activity in human THP-1 monocytes assessed as decrease in IL-6 level incubated for 24 hrs in presence of […] by ELISA based qRT-PCR analysis. It counts as functional, cell-based. The essentials: as §1
Test [17] deals with THP-1. Kind of test: Antiinflammatory activity in LPS-activated human THP-1 macrophages assessed as increase in IL-10 level incubated for 24 hrs by ELISA based qRT-PCR analysis. It counts as functional, cell-based. The essentials: as §1
Test [18] relates to THP-1. Put plainly: Antiinflammatory activity in LPS-activated human THP-1 macrophages assessed as increase in IL-4 level incubated for 24 hrs by ELISA based qRT-PCR analysis. It counts as functional, cell-based. The essentials: as §1
For test [19], the system named is THP-1. Kind of test: Antiinflammatory activity in LPS-activated human THP-1 monocytes assessed as decrease in IL-6 level incubated for 24 hrs by ELISA based qRT-PCR analysis. It counts as functional, cell-based. The essentials: as §1

Structures are written as SMILES. Activity calls are given as the source filed them. No cut-off for these calls is given here.

As usually defined, the EC50 is the midpoint of the concentration-response curve. A lower EC50 goes with higher potency in that assay. One may read the Ki as a measure of affinity in units of concentration, obtained from inhibition or displacement. One may read the Emax as the size of the effect at its maximum, as opposed to the concentration needed.

Cannabinoid receptor 2, sequence (P34972 whole entry): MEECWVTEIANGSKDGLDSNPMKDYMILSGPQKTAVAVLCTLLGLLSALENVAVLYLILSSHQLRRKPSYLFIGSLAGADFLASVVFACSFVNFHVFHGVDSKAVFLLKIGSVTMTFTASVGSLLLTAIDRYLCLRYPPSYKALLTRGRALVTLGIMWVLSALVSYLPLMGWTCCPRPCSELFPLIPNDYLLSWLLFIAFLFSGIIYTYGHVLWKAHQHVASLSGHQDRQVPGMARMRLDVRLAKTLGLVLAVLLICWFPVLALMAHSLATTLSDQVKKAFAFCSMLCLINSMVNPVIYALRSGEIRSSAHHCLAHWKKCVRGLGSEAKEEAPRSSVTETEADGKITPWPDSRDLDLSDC
Cannabinoid receptor 2 (Mus musculus), sequence (P47936 whole entry): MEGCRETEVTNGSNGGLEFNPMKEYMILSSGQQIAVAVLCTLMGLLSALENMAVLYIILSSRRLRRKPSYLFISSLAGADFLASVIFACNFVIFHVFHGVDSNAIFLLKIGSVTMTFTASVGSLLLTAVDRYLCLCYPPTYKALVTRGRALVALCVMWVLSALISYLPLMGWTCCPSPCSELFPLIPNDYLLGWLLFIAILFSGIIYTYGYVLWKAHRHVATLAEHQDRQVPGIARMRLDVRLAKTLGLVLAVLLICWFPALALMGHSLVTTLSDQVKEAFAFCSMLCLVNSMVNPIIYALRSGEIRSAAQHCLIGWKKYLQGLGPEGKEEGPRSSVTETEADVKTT

In the case of `CCCCCOc1ccccc1C(=O)NC12CC3CC(CC(C3)C1)C2`, the result in the test with THP-1 [1], in the test on THP-1 [4], with THP-1 [5], with THP-1 [12] and with THP-1 [13] was Active. Also, the result in the test on THP-1 [2], in the test on THP-1 [6], with THP-1 [7], in the test with THP-1 [10], in the test on THP-1 [11] and with THP-1 [14] was inactive. For the same compound, the outcome in the test on THP-1 [15] and in the test with THP-1 [16] was inactive. On Cannabinoid receptor 1 [3], this compound had an EC50 of 106 nM. Also, the inhibition constant (Ki) on Cannabinoid receptor 1 [8] stood at 153 nM. Also, the Emax in [9] was 34.5%; on Cannabinoid receptor 2, 95.3%.

For the compound `O=C(NC12CC3CC(CC(C3)C1)C2)c1ccccc1OCc1ccccc1`, the outcome with THP-1 [1], in the test with THP-1 [2], in the test on THP-1 [17], in the test on THP-1 [6], in the test on THP-1 [7] and with THP-1 [10] was inactive. For the same compound, the outcome with THP-1 [18], with THP-1 [11], with THP-1 [14], in the test on THP-1 [15] and in the test with THP-1 [16] was inactive. This compound also showed an EC50 on Cannabinoid receptor 1 [3] of 489 nM. In addition, the outcome with THP-1 [4], in the test on THP-1 [5], with THP-1 [12] and in the test on THP-1 [13] was Active. Moreover, the Ki on Cannabinoid receptor 1 [8] was determined as 241 nM. Also, the Emax amounted to 12.6% in test [9] and 96.3% on Cannabinoid receptor 2.

In the case of `O=C(NC12CC3CC(CC(C3)C1)C2)c1ccccc1OCC1CCCCC1`, the result with THP-1 [1], with THP-1 [4], in the test with THP-1 [5], in the test on THP-1 [11], with THP-1 [12] and in the test with THP-1 [13] was Active. Further, the outcome with THP-1 [2], with THP-1 [19], in the test with THP-1 [6], in the test on THP-1 [7], with THP-1 [10] and in the test with THP-1 [14] was inactive. Besides, the outcome with THP-1 [15] and with THP-1 [16] was inactive. This compound also returned an EC50 on Cannabinoid receptor 1 [3] of 253 nM. Moreover, the Ki at Cannabinoid receptor 1 [8] stood at 67.6 nM. The Emax in test [9] turned out to be 5.5%; on Cannabinoid receptor 2, 90.1%.
